Data on two compounds can be found in paper PMC5450914 (Bioorganic & medicinal chemistry, 2017).

The target of test [1] is T1, Recombinant GGDPS (Homo sapiens, UniProt O95749).
T1 sequence (O95749 1-300): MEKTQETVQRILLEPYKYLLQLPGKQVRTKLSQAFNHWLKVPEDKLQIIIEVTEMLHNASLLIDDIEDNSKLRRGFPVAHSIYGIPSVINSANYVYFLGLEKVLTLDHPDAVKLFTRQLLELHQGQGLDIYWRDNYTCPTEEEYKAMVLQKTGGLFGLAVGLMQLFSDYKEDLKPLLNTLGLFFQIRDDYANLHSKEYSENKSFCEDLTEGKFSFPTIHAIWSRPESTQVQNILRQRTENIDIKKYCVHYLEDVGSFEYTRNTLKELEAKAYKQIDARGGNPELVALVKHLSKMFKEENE
In words: GGDPS enzyme assay. It counts as biochemical.

Test [2] concerns RPMI-8226 cells. In words: Disruption of protein geranylgeranylation in myeloma cells. Type of test: cell-based. The note with it: 48 hours. In short, it runs like this:
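RPMI-8226 myeloma cells exposed 48 h to varying test compound concentrations, with lovastatin 10 μM as comparator. Rap1a: RIPA whole-cell lysate, antibody recognising only unmodified protein, β-tubulin loading control. Rab6: Triton X-114 detergent (membrane) fraction, calnexin loading control, densitometry normalised to calnexin and to untreated cells. Equal BCA-quantified protein resolved by SDS-PAGE, transferred to PVDF, detected with HRP secondary and ECL.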

As to `CC(C)=CCC/C(C)=C/CCCn1cc(CC(P(=O)([O-])[O-])P(=O)([O-])[O-])nn1.[Na+].[Na+].[Na+].[Na+]` [17b, Sodium (4E)–(2–(1–(5,9–dimethyldeca–4,8–dienyl)–1H–1,2,3–triazol–4–yl)ethane–1,1–diyl)bis(phosphonate)], the “potency relative to geranyl 1 (GGDPS inhibitory activity)” value in test [1] (compared with previously reported compound 1) is on record as “six-fold more potent”. The “fold less potent than homogeranyl 4 (GGDPS inhibitory activity)” value in test [1] (compared with previously reported compound 4) was determined as 15 fold.

Turning to `CC(C)=CCC/C(C)=C\CCCn1cc(CC(P(=O)([O-])[O-])P(=O)([O-])[O-])nn1.[Na+].[Na+].[Na+].[Na+]` [17c, Sodium (4Z)–(2–(1–(5,9–dimethyldeca–4,8–dienyl)–1H–1,2,3–triazol–4–yl)ethane–1,1–diyl)bis(phosphonate)], the “lowest concentration at which disruption of protein geranylgeranylation was seen” value in test [2] was found to be 0.5 µM.
